Common to all, as to type: functional, Homo sapiens
Test [1] has as its system T-24. Put plainly: Percent of viable cells by survival assay (colony forming) in T24 bladder carcinoma cells at 1 uM in the presence of 150 uM MMS. The method in brief: (§1)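 Colony-forming survival assay in T24 bladder carcinoma cells. Compound was given alongside DMSO alone or methyl methanesulfonate (MMS) at 110, 150 or 200 μM. Survival is expressed relative to the DMSO-only control, set at 100. Values are the average of two independent experiments.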

For test [2], the system named is T-24. Description: Percent of viable cells by survival assay (colony forming) in T24 bladder carcinoma cells at 1 uM in the presence of DMSO. In a few lines:
as §1

Test [3] has as its system T-24. Put plainly: Percent of viable cells by survival assay (colony forming) in T24 bladder carcinoma cells at 1 uM in the presence of 200 uM MMS. In a few lines:
as §1

Test [4] concerns T-24. Put plainly: Percent of viable cells by survival assay (colony forming) in T24 bladder carcinoma cells at 3 uM in the presence of 200 uM MMS. The method in brief: as §1
Test [5] relates to T-24. Description: Percent of viable cells by survival assay (colony forming) in T24 bladder carcinoma cells at 3 uM in the presence of 150 uM MMS. The method in brief:
as §1

Test [6] has as its system T-24. Description: Percent of viable cells by survival assay (colony forming) in T24 bladder carcinoma cells at 3 uM in the presence of 110 uM MMS. In a few lines:
as §1

Test [7] concerns T-24. Put plainly: Percent of viable cells by survival assay (colony forming) in T24 bladder carcinoma cells at 3 uM in the presence of DMSO. The method in brief: as §1
Test [8] relates to T-24. Put plainly: Percent of viable cells by survival assay (colony forming) in T24 bladder carcinoma cells at 1 uM in the presence of 110 uM MMS. In a few lines:
as §1

In the case of `COc1cc(Cn2c(=O)n(O)c(=O)c3c(C)csc32)cc2c1OCO2`, the Viable cells in the test on T-24 [1] turned out to be 12%; with T-24 [2], 100%; in the test with T-24 [3] it was 2%; in the test on T-24 [4], 0%; in the test with T-24 [5], 6%; in the test on T-24 [6] it was 11%. The values for the Viable cells with T-24 [7] and in the test with T-24 [8] were 86% and 24%, respectively.

As to `O=c1c2sccc2n(CC2COc3ccccc3O2)c(=O)n1O` (stereo unspecified), the Viable cells worked out at 6% with T-24 [1]; 96% in the test on T-24 [2]; 4% with T-24 [3]; 4% in the test on T-24 [4]; 5% in the test with T-24 [5]; 11% with T-24 [6]. The Viable cells turned out to be 87% in the test on T-24 [7] and 18% in the test on T-24 [8].
